Source: ChEMBL document CHEMBL1141532, “Design and synthesis of tetrazole-based growth hormone secretagogue: the SAR studies of the O-benzyl serine side chain” (Bioorg Med Chem Lett, 2008)

Key:
[1] = tested on: Rattus norvegicus; assay: Increase of growth hormone release in rat plasma at 1.74 umol/kg, iv after 15 mins by radioimmunoassay relative to control; format: functional
Method in brief: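 Acute model in anesthetized rats. Dosed intravenously at 1.74 μmol/kg. Blood was drawn 15 min later and plasma was isolated. Rat GH was measured by radioimmunoassay. Results are given as percent increase in GH release over vehicle-treated control animals.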

[2] = molecular target: Growth hormone secretagogue receptor type 1 (Homo sapiens, UniProt Q92847); assay: […] human growth hormone secretagogue receptor assessed as measuring intracellular calcium level by FLIPR assay; format: functional, cell-based
Growth hormone secretagogue receptor type 1, sequence (Q92847 whole entry): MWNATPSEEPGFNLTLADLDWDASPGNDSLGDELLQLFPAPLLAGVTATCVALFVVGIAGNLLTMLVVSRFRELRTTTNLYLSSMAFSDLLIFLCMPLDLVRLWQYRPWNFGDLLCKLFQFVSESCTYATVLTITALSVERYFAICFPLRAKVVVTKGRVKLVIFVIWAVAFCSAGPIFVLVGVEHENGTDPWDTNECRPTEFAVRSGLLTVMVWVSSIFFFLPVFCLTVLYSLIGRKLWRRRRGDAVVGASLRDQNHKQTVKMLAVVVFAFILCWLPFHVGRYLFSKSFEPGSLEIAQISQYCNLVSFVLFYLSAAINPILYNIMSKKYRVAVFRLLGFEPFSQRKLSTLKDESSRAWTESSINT

| EC50 [2] [nM] | SMILES | Activity [1] [%] |
| --- | --- | --- |
| 0.34 | CC(C)(N)C(=O)N[C@H](COCc1ccccc1-c1ccccc1)c1nnnn1CCOC(=O)NCCCCO | 836 |
| 6.75 | CC(C)(N)C(=O)N[C@H](COCc1cc(Cl)cc(Cl)c1)c1nnnn1CCOC(=O)NCCCCO | – |
| 34 | CC(C)(N)C(=O)N[C@H](COCc1cc(C(F)(F)F)cc(C(F)(F)F)c1)c1nnnn1CCOC(=O)NCCCCO | – |
| 33.2 | CC(C)(N)C(=O)N[C@H](COCc1ccc(OC(F)(F)F)cc1)c1nnnn1CCOC(=O)NCCCCO | – |
| 1.04 | Cc1noc(C)c1-c1ccccc1COC[C@@H](NC(=O)C(C)(C)N)c1nnnn1CCOC(=O)NCCCCO | 5237 |
| – | CC(C)(N)C(=O)N[C@H](COCc1ccccc1)c1nnnn1CCOC(=O)NCCCCO | 750 |
| 0.61 | CC(C)(N)C(=O)N[C@H](COCc1cccc(Cl)c1Cl)c1nnnn1CCOC(=O)NCCCCO | – |
| 1.6 | CC(C)(N)C(=O)N[C@H](COCc1cccc(Cl)c1)c1nnnn1CCOC(=O)NCCCCO | – |
| 0.45 | CC(C)(N)C(=O)N[C@H](COCc1ccccc1Cl)c1nnnn1CCOC(=O)NCCCCO | – |
| 1.79 | CC(C)(N)C(=O)N[C@H](COCc1cccc(C(F)(F)F)c1)c1nnnn1CCOC(=O)NCCCCO | – |
| 1.11 | COc1ccccc1COC[C@@H](NC(=O)C(C)(C)N)c1nnnn1CCOC(=O)NCCCCO | – |
| 1.26 | CC(C)(N)C(=O)N[C@H](COCc1ccccc1C#N)c1nnnn1CCOC(=O)NCCCCO | 920 |
| 1.18 | CC(C)(N)C(=O)N[C@H](COCc1ccccc1-c1cccnc1)c1nnnn1CCOC(=O)NCCCCO | – |
| 0.51 | Cc1ccccc1COC[C@@H](NC(=O)C(C)(C)N)c1nnnn1CCOC(=O)NCCCCO | 1441 |
| 1.66 | CC(C)(N)C(=O)N[C@H](COCC1CCCCC1)c1nnnn1CCOC(=O)NCCCCO | 1654 |
| 0.72 | CC(C)(N)C(=O)N[C@H](COCc1ccccc1C(F)(F)F)c1nnnn1CCOC(=O)NCCCCO | – |
| 0.42 | CC(C)(N)C(=O)N[C@H](COCc1ccc(F)cc1F)c1nnnn1CCOC(=O)NCCCCO | 1081 |
| 3.1 | CC(C)(N)C(=O)N[C@H](COCc1cccc(OC(F)(F)F)c1)c1nnnn1CCOC(=O)NCCCCO | – |
